This note sets out measurements from ChEMBL document CHEMBL2390917, “Synthesis and biological evaluation of 2-(5-methyl-4-phenyl-2-oxopyrrolidin-1-yl)-acetamide stereoisomers as novel positive allosteric modulators of sigma-1 receptor” (Bioorg Med Chem, 2013).

As a reminder, the inhibition is the change of the read-out against control, counted positive when it falls. What is called IC50 is the concentration that inhibits the measured activity by half. The low end stands for greater potency in that assay, the high end for weaker potency in that assay.

Series [1] has as its target Mu-type opioid receptor (Homo sapiens) (UniProt P35372). In words: Binding affinity to mu opioid receptor (unknown origin) at 10 uM by radioligand displacement assay relative to control. A general note: Loss of bound radioactivity is the signal in a displacement assay; it reports binding, not function.
The target in series [2] is D(3) dopamine receptor (Homo sapiens) (UniProt P35462). In words: Binding affinity to human dopamine D3 receptor at 10 uM by radioligand displacement assay relative to control.
The test system of series [3] is Mus musculus. In words: Cognitive enhancing effect in ICR mouse assessed as increase in retention latency at 10 mg/kg, ip administered 60 mins prior to testing measured after 24 hrs by passive avoidance test relative to control. The following applies: route intraperitoneal. It counts as functional.
For series [4], the target named is 5-hydroxytryptamine receptor 2A (Homo sapiens) (UniProt P28223). Put plainly: Binding affinity to human 5-HT2A receptor at 10 uM by radioligand displacement assay relative to control.
For series [5], the target named is Muscarinic acetylcholine receptor M3 (Homo sapiens) (UniProt P20309). In words: Binding affinity to human muscarinic M3 receptor at 10 uM by radioligand displacement assay relative to control.
Series [6] deals with T1, Sigma non-opioid intracellular receptor 1 (Homo sapiens, UniProt Q99720). Put plainly: Displacement of [3H]1,3-di(2-tolyl)guanidine from sigma 1 receptor in human Jurkat cells. It counts as cell-based.
Series [7] deals with 5-hydroxytryptamine receptor 6 (Homo sapiens) (UniProt P50406). Put plainly: Binding affinity to human 5-HT6 receptor at 10 uM by radioligand displacement assay relative to control.
Series [8] concerns the target D(2) dopamine receptor (Homo sapiens) (UniProt P14416). In words: Binding affinity to human dopamine D2S receptor at 10 uM by radioligand displacement assay relative to control.
The target in series [9] is Adenosine receptor A1 (Homo sapiens) (UniProt P30542). Put plainly: Binding affinity to human adenosine A1 receptor at 10 uM by radioligand displacement assay relative to control.
The target of series [10] is Vasoactive intestinal polypeptide receptor 1 (Homo sapiens) (UniProt P32241). In words: Binding affinity to human VPAC1 receptor at 10 uM by radioligand displacement assay relative to control.
The species named for series [11] is Homo sapiens. Put plainly: Binding affinity to L-type calcium channel verapamil binding site (unknown origin) at 10 uM by radioligand displacement assay relative to control.
For series [12], the species on record is Homo sapiens. In words: Binding affinity to P2Y receptor (unknown origin) at 10 uM by radioligand displacement assay relative to control.
For series [13], the target named is Endothelin receptor type B (Homo sapiens) (UniProt P24530). Put plainly: Binding affinity to human ETB receptor at 10 uM by radioligand displacement assay relative to control.
Series [14] concerns the target D(1A) dopamine receptor (Homo sapiens) (UniProt P21728). Put plainly: Binding affinity to human dopamine D1 receptor at 10 uM by radioligand displacement assay relative to control.
Series [15] deals with Mus musculus. In words: Antiamnesic activity in ICR mouse scopolamine-induced memory impairment model assessed as increase in retention latency at 5 mg/kg, ip administered 60 mins prior to scopolamine challenge measured after 40 mins by passive avoidance test in presence of sigma-1 receptor anatagonist NE-100. It counts as functional, organism-based. Details: dose 5 mg/kg.

Series [16] is filed under the species Homo sapiens. In words: Binding affinity to GABA-gated chloride channel (unknown origin) at 10 uM by radioligand displacement assay relative to control.
The target in series [17] is Neurotensin receptor type 1 (Homo sapiens) (UniProt P30989). Put plainly: Binding affinity to NTS1 receptor (unknown origin) at 10 uM by radioligand displacement assay relative to control.
For series [18], the target named is Sigma non-opioid intracellular receptor 1 (Rattus norvegicus) (UniProt Q9R0C9). In words: Positive allosteric modulation of Wistar rat sigma 1 receptor assessed as potentiation of PRE-084 effect on electrically-stimulated vas deferens contraction at 10 uM preincubated for 10 mins followed by PRE-084 addition. In short, it runs like this: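 Isolated rat vas deferens, proximal ~15 mm segments, in K-H buffer at 32 °C gassed […], with 1.0 g passive tension and a 60 min adaptation. Field-stimulated at 0.1 Hz, 1 ms, 50 V. Cumulative PRE-084 (1–100 µM) was given, then washout and a 30 min rest. Test compound 10 µM was added for 10 min before cumulative PRE-084. Response is % increase over baseline amplitude; n=6, mean ± SEM, paired t-test.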

Series [19] concerns Mus musculus. Put plainly: Toxicity in ICR mouse assessed as effect on locomotor activity measured moved distance per 4 mins at 1 mg/kg, ip after 30 mins by open field test (reference value: 1124 121 cm). The following applies: in vivo. It counts as organism-based. Details: dose 1 mg/kg, route intraperitoneal.
For series [20], the target named is T1, Sigma non-opioid intracellular receptor 1. In words: Modulation of sigma 1 receptor (unknown origin) by radioligand displacement assay relative to control.
The target in series [21] is Sodium-dependent serotonin transporter (Homo sapiens) (UniProt P31645). Put plainly: Binding affinity to human serotonin 5-HT transporter at 10 uM by radioligand displacement assay relative to control.
For series [22], the target named is Peroxisome proliferator-activated receptor gamma (Homo sapiens) (UniProt P37231). In words: Binding affinity to human PPARgamma receptor at 10 uM by radioligand displacement assay relative to control.
Series [23] concerns the target Endothelin-1 receptor (Homo sapiens) (UniProt P25101). In words: Binding affinity to human ETA receptor at 10 uM by radioligand displacement assay relative to control.

Calls of active or inactive are those of the source. The rule behind the calls is not given here.

T1 sequence (Q99720 whole entry): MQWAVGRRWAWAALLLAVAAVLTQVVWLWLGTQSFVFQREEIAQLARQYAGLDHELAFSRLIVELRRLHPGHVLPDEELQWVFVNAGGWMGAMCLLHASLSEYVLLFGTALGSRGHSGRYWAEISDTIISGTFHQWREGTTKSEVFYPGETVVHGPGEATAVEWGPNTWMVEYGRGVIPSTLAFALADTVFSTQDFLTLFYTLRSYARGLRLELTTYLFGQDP
Chain of Adenosine receptor A1 (Homo sapiens) (P30542 whole entry): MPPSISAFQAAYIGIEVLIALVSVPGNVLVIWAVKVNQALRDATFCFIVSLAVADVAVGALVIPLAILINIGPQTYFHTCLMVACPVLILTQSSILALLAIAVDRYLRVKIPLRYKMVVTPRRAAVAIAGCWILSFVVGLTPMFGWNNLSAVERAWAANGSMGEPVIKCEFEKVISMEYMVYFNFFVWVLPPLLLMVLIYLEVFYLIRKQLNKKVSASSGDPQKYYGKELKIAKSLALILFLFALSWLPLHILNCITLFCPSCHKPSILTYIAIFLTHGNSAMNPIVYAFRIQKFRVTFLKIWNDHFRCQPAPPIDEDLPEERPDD
Chain of D(1A) dopamine receptor (Homo sapiens) (P21728 whole entry): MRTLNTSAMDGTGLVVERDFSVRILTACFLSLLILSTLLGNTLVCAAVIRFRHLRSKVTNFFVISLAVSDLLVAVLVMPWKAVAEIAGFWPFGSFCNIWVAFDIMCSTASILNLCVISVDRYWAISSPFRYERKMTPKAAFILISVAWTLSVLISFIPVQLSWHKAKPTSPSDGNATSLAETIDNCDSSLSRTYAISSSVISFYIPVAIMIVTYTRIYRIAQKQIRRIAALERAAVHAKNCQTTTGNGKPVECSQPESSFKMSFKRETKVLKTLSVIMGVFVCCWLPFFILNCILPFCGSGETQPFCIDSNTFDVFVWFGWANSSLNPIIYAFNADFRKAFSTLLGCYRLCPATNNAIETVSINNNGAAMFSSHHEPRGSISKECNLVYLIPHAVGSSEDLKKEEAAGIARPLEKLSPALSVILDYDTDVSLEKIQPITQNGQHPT
Chain of Neurotensin receptor type 1 (Homo sapiens) (P30989 whole entry): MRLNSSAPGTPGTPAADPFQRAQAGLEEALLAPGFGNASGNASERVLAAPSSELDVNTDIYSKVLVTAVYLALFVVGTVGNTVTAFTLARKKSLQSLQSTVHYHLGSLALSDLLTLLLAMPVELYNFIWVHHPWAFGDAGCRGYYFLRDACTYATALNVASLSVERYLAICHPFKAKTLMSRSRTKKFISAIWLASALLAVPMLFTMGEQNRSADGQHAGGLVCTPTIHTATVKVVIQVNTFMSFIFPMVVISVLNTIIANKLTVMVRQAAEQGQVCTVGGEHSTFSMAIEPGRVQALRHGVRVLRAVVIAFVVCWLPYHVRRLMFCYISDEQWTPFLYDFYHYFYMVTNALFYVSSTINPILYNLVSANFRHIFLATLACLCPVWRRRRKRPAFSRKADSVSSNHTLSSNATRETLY
Chain of Vasoactive intestinal polypeptide receptor 1 (Homo sapiens) (P32241 whole entry): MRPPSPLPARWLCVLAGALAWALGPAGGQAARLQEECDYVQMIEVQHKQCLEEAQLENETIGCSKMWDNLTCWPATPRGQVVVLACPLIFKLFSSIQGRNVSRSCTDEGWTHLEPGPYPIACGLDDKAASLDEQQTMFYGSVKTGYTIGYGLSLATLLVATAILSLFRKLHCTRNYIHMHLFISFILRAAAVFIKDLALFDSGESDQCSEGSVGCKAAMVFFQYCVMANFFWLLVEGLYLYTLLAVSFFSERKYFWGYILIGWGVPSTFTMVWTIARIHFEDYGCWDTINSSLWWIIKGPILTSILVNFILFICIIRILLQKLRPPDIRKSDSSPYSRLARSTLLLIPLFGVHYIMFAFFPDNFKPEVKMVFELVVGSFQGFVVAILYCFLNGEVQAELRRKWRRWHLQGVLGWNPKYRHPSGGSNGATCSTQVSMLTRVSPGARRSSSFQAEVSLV
Chain of Muscarinic acetylcholine receptor M3 (Homo sapiens) (P20309 whole entry, looked up): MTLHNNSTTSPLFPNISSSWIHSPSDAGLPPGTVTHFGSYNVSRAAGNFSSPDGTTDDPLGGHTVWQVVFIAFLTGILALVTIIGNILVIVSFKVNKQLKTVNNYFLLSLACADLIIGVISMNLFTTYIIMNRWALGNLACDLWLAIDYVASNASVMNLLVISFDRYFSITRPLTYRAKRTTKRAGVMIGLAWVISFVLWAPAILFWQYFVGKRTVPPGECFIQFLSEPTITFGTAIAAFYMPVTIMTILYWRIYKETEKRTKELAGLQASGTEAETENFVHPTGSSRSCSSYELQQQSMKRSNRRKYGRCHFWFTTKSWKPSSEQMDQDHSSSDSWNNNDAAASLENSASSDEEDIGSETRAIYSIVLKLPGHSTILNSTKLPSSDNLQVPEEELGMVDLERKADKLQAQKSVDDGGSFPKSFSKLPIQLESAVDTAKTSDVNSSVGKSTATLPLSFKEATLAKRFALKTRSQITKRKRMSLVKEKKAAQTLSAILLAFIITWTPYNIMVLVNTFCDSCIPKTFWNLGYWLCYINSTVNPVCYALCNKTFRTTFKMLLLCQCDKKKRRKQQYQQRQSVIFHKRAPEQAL
Chain of 5-hydroxytryptamine receptor 6 (Homo sapiens) (P50406 whole entry): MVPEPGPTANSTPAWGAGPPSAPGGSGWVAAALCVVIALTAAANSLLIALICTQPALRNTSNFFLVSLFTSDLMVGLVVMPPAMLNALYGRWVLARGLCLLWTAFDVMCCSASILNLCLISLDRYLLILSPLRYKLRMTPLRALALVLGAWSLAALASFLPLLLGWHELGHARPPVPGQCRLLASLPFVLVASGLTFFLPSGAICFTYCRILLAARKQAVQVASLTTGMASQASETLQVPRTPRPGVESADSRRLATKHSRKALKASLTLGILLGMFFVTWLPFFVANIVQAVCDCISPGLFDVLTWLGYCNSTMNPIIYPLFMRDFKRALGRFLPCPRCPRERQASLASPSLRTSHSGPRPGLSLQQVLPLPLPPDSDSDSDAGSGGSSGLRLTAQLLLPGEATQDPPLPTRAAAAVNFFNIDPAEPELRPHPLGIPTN
Chain of Endothelin receptor type B (Homo sapiens) (P24530 whole entry): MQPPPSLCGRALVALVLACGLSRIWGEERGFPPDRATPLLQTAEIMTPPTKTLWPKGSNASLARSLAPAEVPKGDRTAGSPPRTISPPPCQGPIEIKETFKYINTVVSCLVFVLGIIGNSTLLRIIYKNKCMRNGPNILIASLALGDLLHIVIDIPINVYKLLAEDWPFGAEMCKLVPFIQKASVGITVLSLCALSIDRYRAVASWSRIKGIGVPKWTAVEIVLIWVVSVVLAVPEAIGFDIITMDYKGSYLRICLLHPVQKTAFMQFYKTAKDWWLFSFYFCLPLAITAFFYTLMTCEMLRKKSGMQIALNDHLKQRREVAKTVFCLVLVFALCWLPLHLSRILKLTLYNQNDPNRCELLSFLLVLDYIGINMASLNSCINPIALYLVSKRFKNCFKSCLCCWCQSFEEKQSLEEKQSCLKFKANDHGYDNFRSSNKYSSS
Chain of D(2) dopamine receptor (Homo sapiens) (P14416 whole entry): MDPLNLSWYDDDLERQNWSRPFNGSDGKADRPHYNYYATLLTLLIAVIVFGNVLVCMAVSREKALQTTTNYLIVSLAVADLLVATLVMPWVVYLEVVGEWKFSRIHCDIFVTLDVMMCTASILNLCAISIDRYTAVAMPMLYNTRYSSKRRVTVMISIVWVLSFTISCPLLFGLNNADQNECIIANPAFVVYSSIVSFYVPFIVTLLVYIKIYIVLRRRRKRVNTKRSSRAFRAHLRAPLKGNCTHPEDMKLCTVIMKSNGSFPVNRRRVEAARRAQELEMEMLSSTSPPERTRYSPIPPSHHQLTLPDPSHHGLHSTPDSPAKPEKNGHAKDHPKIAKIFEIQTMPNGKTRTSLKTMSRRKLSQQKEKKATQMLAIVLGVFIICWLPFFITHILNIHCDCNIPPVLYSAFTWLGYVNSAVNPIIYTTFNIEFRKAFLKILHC
Chain of Endothelin-1 receptor (Homo sapiens) (P25101 whole entry): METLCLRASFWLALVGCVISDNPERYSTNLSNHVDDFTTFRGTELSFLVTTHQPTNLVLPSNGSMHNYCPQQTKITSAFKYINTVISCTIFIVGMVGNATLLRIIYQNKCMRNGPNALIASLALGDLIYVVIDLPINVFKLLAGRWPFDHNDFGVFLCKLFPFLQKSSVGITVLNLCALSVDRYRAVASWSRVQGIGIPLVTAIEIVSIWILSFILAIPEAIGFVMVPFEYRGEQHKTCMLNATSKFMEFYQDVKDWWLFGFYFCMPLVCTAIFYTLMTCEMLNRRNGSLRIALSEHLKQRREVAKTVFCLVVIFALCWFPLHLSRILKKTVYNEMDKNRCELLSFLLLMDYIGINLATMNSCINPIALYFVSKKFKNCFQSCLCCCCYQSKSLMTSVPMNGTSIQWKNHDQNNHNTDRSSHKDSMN
Chain of Mu-type opioid receptor (Homo sapiens) (P35372 whole entry): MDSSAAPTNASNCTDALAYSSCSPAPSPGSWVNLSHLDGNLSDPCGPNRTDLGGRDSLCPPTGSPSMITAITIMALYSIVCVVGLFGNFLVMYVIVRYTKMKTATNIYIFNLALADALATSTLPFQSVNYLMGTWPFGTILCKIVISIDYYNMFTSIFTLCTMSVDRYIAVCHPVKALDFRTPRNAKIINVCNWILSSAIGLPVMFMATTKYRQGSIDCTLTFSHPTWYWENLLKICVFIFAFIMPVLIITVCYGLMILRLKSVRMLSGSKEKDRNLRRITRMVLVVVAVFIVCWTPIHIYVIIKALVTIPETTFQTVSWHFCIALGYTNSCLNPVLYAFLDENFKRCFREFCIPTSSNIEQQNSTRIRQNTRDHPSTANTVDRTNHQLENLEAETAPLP
Chain of Sigma non-opioid intracellular receptor 1 (Rattus norvegicus) (Q9R0C9 whole entry): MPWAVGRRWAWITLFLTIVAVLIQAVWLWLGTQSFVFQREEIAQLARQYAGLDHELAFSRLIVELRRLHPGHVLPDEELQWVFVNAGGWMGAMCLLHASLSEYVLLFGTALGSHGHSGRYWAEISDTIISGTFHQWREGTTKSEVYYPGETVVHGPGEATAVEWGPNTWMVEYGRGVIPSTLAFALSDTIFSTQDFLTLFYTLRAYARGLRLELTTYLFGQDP

Take `C[C@H]1[C@@H](c2ccccc2)CC(=O)N1CC(N)=O`: the inhibition in [1] was -7%; in [2], 7%; in series [4], 5%; in series [5], -7%; in series [7], -10%; in [8], 5%. The inhibition in series [9] is 2%; in series [10] it was -2%; in the series filed under Homo sapiens [11] it was -1%; in the series listed under Homo sapiens [12], -4%; in [13] it was 2%; in [14] it was -6%. Besides, the inhibition is -3% in the series listed under Homo sapiens [16]; -3% in series [17]; 5% in [21]; -9% in series [22]; -2% in series [23]. Also, the figures for the Activity (in the series with Mus musculus [3]; in the series on Mus musculus [19]; in series [20]) were 211%, 1402 cm and above 20%, respectively. In addition, the IC50 in series [6] stood at 43 nM. For the same compound, in the series on Mus musculus [15], the result was inactive. The result in [18] was Active.
